In PubChem BioAssay AID977615 (Broad Institute, 2014):
Where “and” joins values, the source holds several entries; their conditions need not be identical. Equal values may be shown once. Calls of active or inactive are those of the source.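 Rule for the calls: active = cell killing with fitted AC50 at or below twice the top valid dose for that sample; inconclusive = flat curve losing 30 to 70% signal, or bad fit; inactive = the rest.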

Experiments:
[1] = system: HEK293T viability, CellTiter-Glo ATP luminescence, 72 h; test: HEK293T cell cytotoxicity, dose response, cytotoxicity control, CellTiter-Glo luminescence, dry powder, set 17 (AID 977615)
Procedure, shortened: (§1)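 Assay system: HEK293T cells. Buffer or medium: DMEM plus 10% FBS. Compound dosing: multi-concentration compound series. Schedule: 24 h attachment, 72 h compound exposure, 37 °C, 5% CO2. Signal: CellTiter-Glo ATP luminescence.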

[2] = as above; details: HEK293T viability, CellTiter-Glo ATP luminescence, 72 h; at 26 µM (top of the series)
Procedure, shortened: as §1

Work on COc1ccccc1-c1ccc(CN(C)C[C@@H]2Oc3cc(C#C[C@@H](C)O)ccc3S(=O)(=O)N([C@@H](C)CO)C[C@@H]2C)cc1 yielded an AC50 [1] of 1350 nM.

In the case of Cc1cccc(-c2ccc(CN(C)C[C@@H]3Oc4cc(C#C[C@@H](C)O)ccc4S(=O)(=O)N([C@@H](C)CO)C[C@@H]3C)cc2)c1, the AC50 [1] was 1530 nM.

With CNC[C@@H]1Oc2cc(Br)ccc2S(=O)(=O)N([C@@H](C)CO)C[C@@H]1C the activity change, negative = cytotoxic [2] was -16.1% (inactive).

With COc1cccc(-c2ccc(CN(C)C[C@@H]3Oc4cc(C#C[C@@H](C)O)ccc4S(=O)(=O)N([C@@H](C)CO)C[C@@H]3C)cc2)c1 the AC50 [1] was 884 nM.

Cc1ccc(-c2ccc(CN(C)C[C@@H]3Oc4cc(C#C[C@@H](C)O)ccc4S(=O)(=O)N([C@@H](C)CO)C[C@@H]3C)cc2)cc1 gave an AC50 [1] of 1540 nM.

Work on C[C@H](O)C#Cc1ccc2c(c1)O[C@H](CN(C)Cc1ccc(-c3ccccc3)cc1)[C@@H](C)CN([C@@H](C)CO)S2(=O)=O yielded an AC50 [1] of 7120 nM.

For C[C@@H](O)C#Cc1ccc2c(c1)O[C@@H](CN(C)S(=O)(=O)c1ccc(-c3ccccc3)cc1)[C@@H](C)CN([C@@H](C)CO)S2(=O)=O, the activity change, negative = cytotoxic [2] was -12.1% (inactive).

For C[C@@H](O)C#Cc1ccc2c(c1)O[C@@H](CN(C)Cc1ccc(-c3ccccc3)cc1)[C@@H](C)CN([C@@H](C)CO)S2(=O)=O, the AC50 [1] was 3610 nM and 2940 nM.

C[C@H](O)C#Cc1ccc2c(c1)O[C@@H](CN(C)Cc1ccc(-c3ccccc3)cc1)[C@@H](C)CN([C@@H](C)CO)S2(=O)=O gave an AC50 [1] of 22000 nM.

In the case of C[C@@H](O)C#Cc1ccc2c(c1)O[C@@H](CN(C)Cc1ccc(-c3cccc(Cl)c3)cc1)[C@@H](C)CN([C@@H](C)CO)S2(=O)=O, the AC50 [1] was 2080 nM.

For CO[C@H]1CN(C)C(=O)c2ccc(NC(=O)c3ccc(F)cc3)cc2OC[C@H](C)N(C(=O)c2ccc(F)cc2)C[C@@H]1C, the activity change, negative = cytotoxic [2] was 1.97% (inactive).

For C[C@H](CO)N1C[C@H](C)[C@H](CN(C)Cc2ccc(-c3ccccc3)cc2)Oc2cc(C#C[C@@H](C)O)ccc2S1(=O)=O, the AC50 [1] was 21700 nM.

In the case of C[C@H](O)C#Cc1ccc2c(c1)O[C@@H](CN(C)Cc1ccc(-c3ccccc3)cc1)[C@H](C)CN([C@H](C)CO)S2(=O)=O, the AC50 [1] was 26100 nM.

For C[C@@H](O)C#Cc1ccc2c(c1)O[C@@H](CN(C)Cc1ccncc1)[C@@H](C)CN([C@@H](C)CO)S2(=O)=O, the activity change, negative = cytotoxic [2] was -12% (inactive).

Work on Cc1ccccc1-c1ccc(CN(C)C[C@@H]2Oc3cc(C#C[C@@H](C)O)ccc3S(=O)(=O)N([C@@H](C)CO)C[C@@H]2C)cc1 yielded an AC50 [1] of 1890 nM.

In the case of C[C@@H]1CN([C@H](C)CO)S(=O)(=O)c2ccc(C#C[C@@H](C)O)cc2O[C@@H]1CN(C)Cc1ccc(-c2ccccc2)cc1, the activity change, negative = cytotoxic [2] was 2.1% (inactive).

In the case of C[C@@H]1CN([C@@H](C)CO)S(=O)(=O)c2ccc(C#C[C@@H](C)O)cc2O[C@@H]1CN(C)Cc1ccc(-c2ccccc2)cc1, the activity change, negative = cytotoxic [2] was -8.45% (inactive).

C[C@@H](O)C#Cc1ccc2c(c1)O[C@H](CN(C)Cc1ccc(-c3ccccc3)cc1)[C@@H](C)CN([C@@H](C)CO)S2(=O)=O gave an AC50 [1] of 25900 nM.

C[C@@H](O)C#Cc1ccc2c(c1)O[C@@H](CN(C)Cc1ccc(-c3ccccc3Cl)cc1)[C@@H](C)CN([C@@H](C)CO)S2(=O)=O gave an AC50 [1] of 364 nM.

With C[C@@H](O)C#Cc1ccc2c(c1)O[C@@H](CN(C)Cc1cccnc1)[C@@H](C)CN([C@@H](C)CO)S2(=O)=O the activity change, negative = cytotoxic [2] was 2.11% (inactive).

In the case of COc1ccc(-c2ccc(CN(C)C[C@@H]3Oc4cc(C#C[C@@H](C)O)ccc4S(=O)(=O)N([C@@H](C)CO)C[C@@H]3C)cc2)cc1, the AC50 [1] was 1580 nM.

Compound C[C@H]1CN([C@@H](C)CO)S(=O)(=O)c2ccc(C#CC(C)(C)O)cc2O[C@H]1CN(C)Cc1ccc(-c2ccccc2)cc1 has an AC50 [1] of 18000 nM.

With C[C@@H]1CN([C@H](C)CO)S(=O)(=O)c2ccc(C#C[C@@H](C)O)cc2O[C@H]1CN(C)Cc1ccc(-c2ccccc2)cc1 the activity change, negative = cytotoxic [2] was -10.1% (inactive).

Compound C[C@@H](O)C#Cc1ccc2c(c1)O[C@@H](CN(C)Cc1ccc(-c3ccc(Cl)cc3)cc1)[C@@H](C)CN([C@@H](C)CO)S2(=O)=O has an AC50 [1] of 1260 nM.

In the case of COc1ccc(-c2ccc3c(c2)O[C@@H](CN(C)Cc2ccc(-c4ccccc4)cc2)[C@@H](C)CN([C@@H](C)CO)S3(=O)=O)cc1, the AC50 [1] was > 52000 nM (inactive).

In the case of C[C@H](O)C#Cc1ccc2c(c1)O[C@H](CN(C)Cc1ccc(-c3ccccc3)cc1)[C@H](C)CN([C@@H](C)CO)S2(=O)=O, the activity change, negative = cytotoxic [2] was -11.3% (inactive).

With C[C@H]1CN([C@@H](C)CO)S(=O)(=O)c2ccc(Br)cc2O[C@H]1CN(C)Cc1ccc(-c2ccccc2)cc1 the activity change, negative = cytotoxic [2] was -0.919% (inactive).
